Experimental data from PMC6130786 (ACS Omega, 2018).

Experiments:
Aβ fibrils = Aβ fibrils (Homo sapiens, UniProt P05067); experiment: Thioflavin-T competition binding assay, Aβ fibrils
Outline: (§1)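 Fibrils were prepared per earlier work and held fixed at 1 μM. Thioflavin-T was 50 nM with Aβ fibrils and 4 μM with tau fibrils. Test compound at varying concentrations was diluted in 30 mM Tris-HCl pH 7.4 with 0.1% BSA. Incubation was 1.5 h at room temperature, and fluorescence was read at ex 440/30, em 485/20. EC50 came from a one-site competitive fit, Ki = EC50/(1+[ligand]/Kd), as mean ± SD of two assays.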

tau fibrils = tau fibrils (Homo sapiens, UniProt P10636); experiment: Thioflavin-T competition binding assay, tau fibrils
Sequence of tau fibrils (P10636 560-692 limits assumed): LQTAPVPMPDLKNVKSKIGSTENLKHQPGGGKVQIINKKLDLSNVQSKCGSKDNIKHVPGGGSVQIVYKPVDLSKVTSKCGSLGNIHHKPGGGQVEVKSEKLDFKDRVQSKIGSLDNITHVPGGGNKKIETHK
Outline: as §1

Sequence of Aβ fibrils (P05067 672-713): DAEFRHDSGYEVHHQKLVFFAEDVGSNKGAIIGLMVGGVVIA

Row | Structure (SMILES) | Ki (Aβ fibrils) [µM] | Ki (tau fibrils) [µM]
1 | CN(C)c1ccc(/C=C/C(=O)c2nccs2)cc1 [Compound 8, (E)-3-(4-(Dimethylamino)phenyl)-1-(thiazol-2-yl)prop-2-en-1-one] | 0.505 ± 0.0495 | 0.401 ± 0.118
2 | COc1ccc(-c2cc(-c3nccs3)n[nH]2)cc1 [Compound 12, 2-(5-(4-Methoxyphenyl)-1H-pyrazol-3-yl)thiazole] | > 1 | > 1
3 | COc1ccc(/C=C/C(=O)c2nccs2)cc1 [Compound 7, (E)-3-(4-Methoxyphenyl)-1-(thiazol-2-yl)prop-2-en-1-one] | > 0.5 | > 1
4 | COc1ccc(-c2cc(-c3nccs3)on2)cc1 [Compound 10, 3-(4-Methoxyphenyl)-5-(thiazol-2-yl)isoxazole] | > 1 | > 1

These reach a lower Ki (Aβ fibrils). Values come first.

Row | Ki (Aβ fibrils) [µM] | Ki (tau fibrils) [µM] | Structure (SMILES)
5 | 0.091 ± 0.0127 |  | CN(C)c1ccc(/C=C/C(=O)c2nc3ccccc3s2)cc1 [Compound 5, (E)-1-(Benzo[d]thiazol-2-yl)-3-(4-(dimethylamino)phenyl)prop-2-en-1-one]
6 | 0.089 ± 0.0269 |  | O=C(/C=C/c1ccc([N+](=O)[O-])cc1)c1nc2ccccc2s1 [Compound 6, (E)-1-(Benzo[d]thiazol-2-yl)-3-(4-nitrophenyl)prop-2-en-1-one]
7 | 0.404 ± 0.0806 |  | O=C(/C=C/c1ccc([N+](=O)[O-])cc1)c1nccs1 [Compound 9, (E)-3-(4-Nitrophenyl)-1-(thiazol-2-yl)prop-2-en-1-one]
8 | 0.327 ± 0.0764 | > 1 | COc1ccc(/C=C/c2cc(-c3nccs3)[nH]n2)cc1 [Compound 13, (E)-2-(3-(4-Methoxystyryl)-1H-pyrazol-5-yl)thiazole]
9 | 0.353 ± 0.0297 | 0.716 ± 0.0587 | COc1ccc(/C=C/C(=O)c2nc3ccccc3s2)cc1 [Compound 4, (E)-1-(Benzo[d]thiazol-2-yl)-3-(4-methoxyphenyl)prop-2-en-1-one]
